From paper PMC9037808 (RSC Advances, 2021) come the findings set out here.

Where two headings read alike, the source gives them in different places.

Holding throughout (type): cell-based
Experiment [1] has as its system HeLa. Nature of the experiment: MTT cytotoxicity assay, HeLa. Conditions: read-out: IC50, HeLa. The gist of the method:
(§1)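 Cells were grown at 37 °C in 5% CO2: HeLa and NRK-52E in DMEM, NCI-H520 in RPMI, each with 10% heat-inactivated FBS plus penicillin/streptomycin/amphotericin B. They were seeded at 10^4 cells/well in triplicate and left 24 h. Test compound (5–300 μM) was added for 24 h, then removed with a PBS wash. MTT was added for 3 h, formazan dissolved in DMSO, and A570 read. IC50 came from nonlinear regression of survival curves, shown as mean ± SE of triplicate independent analyses.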
For orientation: Formazan colour is commonly taken as a measure of viable cells.

Experiment [2] relates to NCI-H520. Kind of experiment: MTT cytotoxicity assay, NCI-H520. The note with it: read-out: IC50, NCI-H520. The gist of the method:
as §1

A further experiment relates to NRK-52E. Kind of experiment: MTT cytotoxicity assay, NRK-52E. Conditions: read-out: IC50, NRK-52E, 24 h treatment, normal rat kidney epithelial cell line. An outline of the steps:
as §1

In experiment [3] the test system is HeLa. Nature of the experiment: Apoptosis, Muse Annexin V & Dead cell kit, HeLa. Conditions: IC50 dose (12.59 μM 4a, 11.26 μM 7b), 24 h; untreated 8.05%.
Experiment [4] has as its system NCI-H520. Kind of experiment: Apoptosis, Muse Annexin V & Dead cell kit, NCI-H520. The note with it: IC50 dose; untreated 7.15%.
Where [5] appears, read: MTT, 24 h treatment, mean of three independent experiments.

As usually defined, the IC50 is the concentration that inhibits the measured activity by half.

On to `O=c1[nH]cc(F)c(=O)[nH]1` [5-Fluorouracil, reference compound], for which the concentration for half-maximal inhibition (IC50) with HeLa [1] (Homo sapiens, HeLa, 24 h) stood at 55.7 ± 2.1 µM; in the experiment with NCI-H520 [2] (Homo sapiens, NCI-H520, 24 h), 8.36 ± 0.45 µM.
As for `N.N.[Cl][Pt][Cl]` [Cis-platin, reference compound], the IC50 in the experiment with HeLa [1] (setting [5]) was determined as 7.75 ± 0.42 µM; in the experiment with NCI-H520 [2] (setting [5]) it was 10.4 ± 1.35 µM; in the experiment with NRK-52E it was 12.9 ± 0.4 µM.
As for `CCn1c2ccccc2c2cc(/C=C/C(=O)c3cc4ccccc4oc3=O)ccc21` [Compound 3a, (E)-3-(3-(9-Ethyl-9H-carbazol-3-yl)acryloyl)-2H-chromen-2-one], the IC50 in the experiment with HeLa [1] (Homo sapiens, HeLa, 24 h) amounted to 132 ± 5.16 µM; with NCI-H520 [2] (Homo sapiens, NCI-H520, 24 h), 120 ± 3.78 µM.
For `CCn1c2ccccc2c2cc(/C=C/C(=O)c3cc4cccc(OC)c4oc3=O)ccc21` [Compound 3b, (E)-3-(3-(9-Ethyl-9H-carbazol-3-yl)acryloyl)-8-methoxy-2H-chromen-2-one], in that order: 119 ± 6.88 µM and 103 ± 4.78 µM.
Taken in the same sequence, the figures for `CCn1c2ccccc2c2cc(/C=C/C(=O)c3cc4c(ccc5ccccc54)oc3=O)ccc21` [Compound 3c, (E)-2-(3-(9-Ethyl-9H-carbazol-3-yl)acryloyl)-3H-benzo[f]chromen-3-one] were 142 ± 7.77 µM and 133 ± 4.75 µM.
On to `CCn1c2ccccc2c2cc(C3CC(c4cc5ccccc5oc4=O)=NN3C(N)=O)ccc21` (stereo not drawn) [Compound 4a, 5-(9-Ethyl-9H-carbazol-3-yl)-3-(2-oxo-2H-chromen-3-yl)-4,5-dihydro-1H-pyrazole-1-carboxamide], for which the IC50 came to 12.59 ± 0.1 µM in the experiment on HeLa [1] (Homo sapiens, HeLa, 24 h) and 11.3 ± 0.45 µM with NCI-H520 [2] (Homo sapiens, NCI-H520, 24 h). The “apoptotic cells, HeLa” value in the experiment on HeLa [3] amounted to 25.5%. Also, the “apoptotic cell death, NCI-H520” value with NCI-H520 [4] worked out at 18%.
Consider `CCn1c2ccccc2c2cc(C3CC(c4cc5cccc(OC)c5oc4=O)=NN3C(N)=O)ccc21` (stereo not drawn) [Compound 4b, 5-(9-Ethyl-9H-carbazol-3-yl)-3-(8-methoxy-2-oxo-2H-chromen-3-yl)-4,5-dihydro-1H-pyrazole-1-carboxamide], for which the IC50 with HeLa [1] (Homo sapiens, HeLa, 24 h) stood at 29.8 ± 1.85 µM; in the experiment on NCI-H520 [2] (Homo sapiens, NCI-H520, 24 h), 22.5 ± 2.15 µM.
Regarding `CCn1c2ccccc2c2cc(C3CC(c4cc5c(ccc6ccccc65)oc4=O)=NN3C(N)=O)ccc21` (stereo not drawn) [Compound 4c, 5-(9-Ethyl-9H-carbazol-3-yl)-3-(3-oxo-3H-benzo[f]chromen-2-yl)-4,5-dihydro-1H-pyrazole-1-carboxamide], the IC50 was found to be 43.5 ± 1.02 µM in the experiment with HeLa [1] (Homo sapiens, HeLa, 24 h) and 55.6 ± 1.93 µM in the experiment on NCI-H520 [2] (Homo sapiens, NCI-H520, 24 h).
`CCn1c2ccccc2c2cc(C3CC(c4cc5ccccc5oc4=O)=NN3c3ccccc3)ccc21` (stereo not drawn) [Compound 5a, 3-(5-(9-Ethyl-9H-carbazol-3-yl)-1-phenyl-4,5-dihydro-1H-pyrazol-3-yl)-2H-chromen-2-one]: the IC50 in the experiment with HeLa [1] (Homo sapiens, HeLa, 24 h) was 92.5 ± 4.25 µM; in the experiment on NCI-H520 [2] (Homo sapiens, NCI-H520, 24 h) it was 81.2 ± 1.46 µM.
Consider `CCn1c2ccccc2c2cc(C3CC(c4cc5cccc(OC)c5oc4=O)=NN3c3ccccc3)ccc21` (stereo not drawn) [Compound 5b, 3-(5-(9-Ethyl-9H-carbazol-3-yl)-1-phenyl-4,5-dihydro-1H-pyrazol-3-yl)-8-methoxy-2H-chromen-2-one], for which the IC50 stood at 39 ± 0.46 µM with HeLa [1] (Homo sapiens, HeLa, 24 h) and 62.7 ± 1.63 µM with NCI-H520 [2] (Homo sapiens, NCI-H520, 24 h).
Take `CCn1c2ccccc2c2cc(C3CC(c4cc5c(ccc6ccccc65)oc4=O)=NN3c3ccccc3)ccc21` (stereo not drawn) [Compound 5c, 2-(5-(9-Ethyl-9H-carbazol-3-yl)-1-phenyl-4,5-dihydro-1H-pyrazol-3-yl)-3H-benzo[f] chromen-3-one]: the IC50 is 55 ± 0.96 µM in the experiment with HeLa [1] (Homo sapiens, HeLa, 24 h) and 83.6 ± 1.2 µM in the experiment on NCI-H520 [2] (Homo sapiens, NCI-H520, 24 h).
On to `CCn1c2ccccc2c2cc(C3CC(c4cc5ccccc5oc4=O)=NN3c3ccc(C)cc3)ccc21` (stereo not drawn) [Compound 6a, 3-(5-(9-Ethyl-9H-carbazol-3-yl)-1-(p-tolyl)-4,5-dihydro-1H-pyrazol-3-yl)-2H-chromen-2-one], for which the IC50 was determined as 67 ± 1.87 µM in the experiment on HeLa [1] (Homo sapiens, HeLa, 24 h) and 38.3 ± 0.78 µM in the experiment with NCI-H520 [2] (Homo sapiens, NCI-H520, 24 h).
On to `CCn1c2ccccc2c2cc(C3CC(c4cc5cccc(OC)c5oc4=O)=NN3c3ccc(C)cc3)ccc21` (stereo not drawn) [Compound 6b, 3-(5-(9-Ethyl-9H-carbazol-3-yl)-1-(p-tolyl)-4,5-dihydro-1H-pyrazol-3-yl)-8-methoxy-2H-chromen-2-one], for which the IC50 in the experiment on HeLa [1] (Homo sapiens, HeLa, 24 h) came to 30.8 ± 0.5 µM; in the experiment on NCI-H520 [2] (Homo sapiens, NCI-H520, 24 h), 30 ± 0.33 µM.
As to `CCn1c2ccccc2c2cc(C3CC(c4cc5c(ccc6ccccc65)oc4=O)=NN3c3ccc(C)cc3)ccc21` (stereo not drawn) [Compound 6c, 2-(5-(9-Ethyl-9H-carbazol-3-yl)-1-(p-tolyl)-4,5-dihydro-1H-pyrazol-3-yl)-3H-benzo[f] chromen-3-one], the IC50 in the experiment on HeLa [1] (Homo sapiens, HeLa, 24 h) is 57.5 ± 1.32 µM; with NCI-H520 [2] (Homo sapiens, NCI-H520, 24 h), 61.7 ± 1.48 µM.
Taken in the same sequence, the figures for `CCn1c2ccccc2c2cc(C3CC(c4cc5ccccc5oc4=O)=NN3c3cccc(Cl)c3)ccc21` (stereo not drawn) [Compound 7a, 3-(1-(3-Chlorophenyl)-5-(9-ethyl-9H-carbazol-3-yl)-4,5-dihydro-1H-pyrazol-3-yl)-2H-chromen-2-one] were 33.4 ± 0.64 µM and 14.3 ± 0.21 µM.
Consider `CCn1c2ccccc2c2cc(C3CC(c4cc5cccc(OC)c5oc4=O)=NN3c3cccc(Cl)c3)ccc21` (stereo not drawn) [Compound 7b, 3-(1-(3-Chlorophenyl)-5-(9-ethyl-9H-carbazol-3-yl)-4,5-dihydro-1H-pyrazol-3-yl)-8-methoxy-2H-chromen-2-one], for which the IC50 in the experiment on HeLa [1] (Homo sapiens, HeLa, 24 h) turned out to be 11.4 ± 0.24 µM; in the experiment with NCI-H520 [2] (Homo sapiens, NCI-H520, 24 h) it was 9.13 ± 0.08 µM. The “apoptotic cells, HeLa” value in the experiment with HeLa [3] is recorded as 24%. In addition, the “apoptotic cell death, NCI-H520” value with NCI-H520 [4] is given as 16.10%.
Turning to `CCn1c2ccccc2c2cc(C3CC(c4cc5c(ccc6ccccc65)oc4=O)=NN3c3cccc(Cl)c3)ccc21` (stereo not drawn) [Compound 7c, 2-(1-(3-Chlorophenyl)-5-(9-ethyl-9H-carbazol-3-yl)-4,5-dihydro-1H-pyrazol-3-yl)-3H-benzo[f]chromen-3-one], the IC50 was determined as 29 ± 0.84 µM in the experiment with HeLa [1] (Homo sapiens, HeLa, 24 h) and 20.8 ± 0.27 µM with NCI-H520 [2] (Homo sapiens, NCI-H520, 24 h).
Consider `CCn1c2ccccc2c2cc(C3CC(c4cc5ccccc5oc4=O)=NN3C(C)=O)ccc21` (stereo not drawn) [Compound 8a, 3-(1-Acetyl-5-(9-ethyl-9H-carbazol-3-yl)-4,5-dihydro-1H-pyrazol-3-yl)-2H-chromen-2-one], for which the IC50 in the experiment with HeLa [1] (Homo sapiens, HeLa, 24 h) came out at 43.2 ± 0.52 µM; in the experiment with NCI-H520 [2] (Homo sapiens, NCI-H520, 24 h), 62.5 ± 1.95 µM.
Taken in the same sequence, the figures for `CCn1c2ccccc2c2cc(C3CC(c4cc5cccc(OC)c5oc4=O)=NN3C(C)=O)ccc21` (stereo not drawn) [Compound 8b, 3-(1-Acetyl-5-(9-ethyl-9H-carbazol-3-yl)-4,5-dihydro-1H-pyrazol-3-yl)-8-methoxy-2H-chromen-2-one] were 76.8 ± 1.45 µM and 54.7 ± 0.65 µM.
For `CCn1c2ccccc2c2cc(C3CC(c4cc5c(ccc6ccccc65)oc4=O)=NN3C(C)=O)ccc21` (stereo not drawn) [Compound 8c, 2-(1-Acetyl-5-(9-ethyl-9H-carbazol-3-yl)-4,5-dihydro-1H-pyrazol-3-yl)-3H-benzo[f]chromen-3-one], the IC50 in the experiment on HeLa [1] (Homo sapiens, HeLa, 24 h) came to 55.9 ± 1.3 µM; in the experiment with NCI-H520 [2] (Homo sapiens, NCI-H520, 24 h), 77.61 ± 0.34 µM.
